This is an account of results in ChEMBL document CHEMBL1137420, “Design of cyclic peptides with agonist activity at melanocortin receptor-4” (Bioorg Med Chem Lett, 2006).

Test [1] has as its target T1, Melanocortin receptor 4 (Homo sapiens, UniProt P32245). The experiment in a line: Displacement of [125I]NDP-alpha-MSH from human cloned MC4R expressed in HEK293 cells. It counts as cell-based. In short, it runs like this:
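Binding affinity was measured by displacement of radiolabelled [125I]NDP-alpha-MSH ([Nle4, D-Phe7]-alpha-MSH) from recombinant human MC4R expressed in HEK-293 cells.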

Test [2] addresses Melanocortin receptor (M1 and M4) (Homo sapiens, UniProt P32245+Q01726). As to the kind of experiment: Selectivity for human MC4R over MC1R. It counts as functional.
Test [3] addresses Melanocyte-stimulating hormone receptor (Homo sapiens, UniProt Q01726). The experiment in a line: Activity at human MC1R by cAMP accumulation in SaoS2 cells. It is filed as functional, cell-based, SAOS-2. A general note: Cyclic AMP is a second messenger, typically raised through Gs and lowered through Gi signalling.
For test [4], the target named is T1, Melanocortin receptor 4. As to the kind of experiment: Activity at human MC4R by cAMP accumulation in SaoS2 cells. It is filed as functional, cell-based, SAOS-2.

Chain of Melanocyte-stimulating hormone receptor (Q01726 whole entry): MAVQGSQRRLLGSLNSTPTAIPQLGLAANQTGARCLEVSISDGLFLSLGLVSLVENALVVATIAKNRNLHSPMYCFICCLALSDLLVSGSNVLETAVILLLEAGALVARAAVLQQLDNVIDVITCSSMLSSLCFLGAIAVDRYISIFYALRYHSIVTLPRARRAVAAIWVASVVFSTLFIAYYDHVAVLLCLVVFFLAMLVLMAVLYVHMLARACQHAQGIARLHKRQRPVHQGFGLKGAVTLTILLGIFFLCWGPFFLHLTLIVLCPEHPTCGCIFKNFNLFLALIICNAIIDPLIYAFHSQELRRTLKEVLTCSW
T1 sequence (P32245 whole entry): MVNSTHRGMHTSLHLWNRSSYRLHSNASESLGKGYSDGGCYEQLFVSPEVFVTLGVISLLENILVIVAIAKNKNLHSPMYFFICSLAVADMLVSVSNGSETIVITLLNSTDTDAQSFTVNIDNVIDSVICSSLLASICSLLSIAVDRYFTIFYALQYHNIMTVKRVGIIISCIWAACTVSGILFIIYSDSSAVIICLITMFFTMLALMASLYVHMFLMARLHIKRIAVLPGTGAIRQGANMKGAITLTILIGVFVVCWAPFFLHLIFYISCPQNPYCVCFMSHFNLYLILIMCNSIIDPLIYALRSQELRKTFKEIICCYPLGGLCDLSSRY

The Ki is a dissociation constant, usually derived from enzyme kinetics or from competition with a known ligand. A higher Ki goes with lower affinity. As a reminder, the EC50 is the concentration needed to bring the measured effect to its halfway point. As to `NC(N)=NCCC[C@@H]1NC(=O)[C@@H](Cc2ccccc2)NC(=O)[C@H](Cc2cnc[nH]2)NC(=O)CCCNC(=O)[C@H](Cc2c[nH]c3ccccc23)NC1=O`, the affinity on Melanocortin receptor 4 [1], expressed as Ki, was 5.78 µM. For the same compound, in test [2], the EC50 ratio (MC1R/MC4R) was 0.17. Moreover, the EC50 in test [3] was found to be 0.27 µM; on Melanocortin receptor 4 [4], 1.58 µM.

As to `N=C(N)NCCC[C@@H]1NC(=O)[C@@H](Cc2ccccc2)NC(=O)[C@H](Cc2c[nH]cn2)NC(=O)CCCCCNC(=O)[C@H](Cc2c[nH]c3ccccc23)NC1=O`, the Ki at Melanocortin receptor 4 [1] is 0.67 µM. Moreover, the EC50 ratio (MC1R/MC4R) in test [2] is 0.42. In addition, the EC50 in test [3] was determined as 1.3 µM; on Melanocortin receptor 4 [4] it was 3.12 µM.

For `N=C(N)NCCC[C@@H]1NC(=O)[C@@H](Cc2ccccc2)NC(=O)[C@H](Cc2c[nH]cn2)NC(=O)CCCCNC(=O)[C@H](Cc2c[nH]c3ccccc23)NC1=O`, in test [2], the EC50 ratio (MC1R/MC4R) was 0.33. In addition, the values for the EC50 (in test [3]; on Melanocortin receptor 4 [4]) were 3.3 µM and 10.1 µM, respectively.

On Melanocortin receptor 4 [1], `N=C(N)NCCC[C@@H]1NC(=O)[C@H](Cc2ccccc2)NC(=O)[C@H](Cc2cnc[nH]2)NC(=O)CCCCCCCNC(=O)[C@H](Cc2c[nH]c3ccccc23)NC1=O` gave a Ki of 4.42 µM. For the same compound, the EC50 ratio (MC1R/MC4R) in test [2] turned out to be 0.53. Besides, the EC50 came to 5.1 µM in test [3] and 9.59 µM on Melanocortin receptor 4 [4].

Regarding `NC(N)=NCCC[C@@H]1NC(=O)[C@@H](Cc2ccccc2)NC(=O)[C@H](Cc2cnc[nH]2)NC(=O)CCCCCCCNC(=O)[C@H](Cc2c[nH]c3ccccc23)NC1=O`, the Ki on Melanocortin receptor 4 [1] is 0.319 µM. Moreover, in test [2], the EC50 ratio (MC1R/MC4R) stood at 4.7. The EC50 in test [3] worked out at 0.0774 µM; at Melanocortin receptor 4 [4] it was 0.0164 µM.

`N=C(N)NCCC[C@@H]1NC(=O)[C@@H](Cc2ccccc2)NC(=O)[C@H](Cc2c[nH]cn2)NC(=O)CCCCCCNC(=O)[C@H](Cc2c[nH]c3ccccc23)NC1=O` returned a Ki on Melanocortin receptor 4 [1] of 0.244 µM. Also, in test [2], the EC50 ratio (MC1R/MC4R) came out at 4.3. Besides, the EC50 was determined as 0.067 µM in test [3] and 0.0154 µM at Melanocortin receptor 4 [4].
